The text below walks through data of ChEMBL document CHEMBL4334468, “Exploring Mitochondria-Mediated Intrinsic Apoptosis by New Phytochemical Entities: An Explicit Observation of Cytochrome c Dynamics on Lung and Melanoma Cancer Cells” (J Med Chem, 2019).

Molecules are shown by their SMILES. Active and inactive are the calls of the source. The calls are words filed in the database; no cut-off is given here.

For test [1], the system named is A-375. The test is described as follows: Cytotoxicity in human A375 cells assessed as reduction in cell viability incubated for 24 hrs by MTT assay. It counts as functional, cell-based. Summed up: (§1)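 MTT viability assay on A375 melanoma, A549 lung adenocarcinoma and WI-38 normal lung fibroblast cells after 24 and 48 h treatment. IC50 values are in µM, expressed as mean ± SD.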

For test [2], the system named is A-375. The test is described as follows: Cytotoxicity in human A375 cells assessed as reduction in cell viability incubated for 48 hrs by MTT assay. Type of test: functional, cell-based. Summed up: as §1
A general note: Formazan colour is commonly taken as a measure of viable cells.

The subject of test [3] is A549. The test can be described thus: Cytotoxicity in human A549 cells assessed as reduction in cell viability incubated for 24 hrs by MTT assay. It counts as functional, cell-based. The gist of the method: as §1
The subject of test [4] is A549. The test is described as follows: Cytotoxicity in human A549 cells assessed as reduction in cell viability incubated for 48 hrs by MTT assay. Type of test: functional, cell-based. Summed up:
as §1

Test [5] has as its system WI-38. The test can be described thus: Cytotoxicity in human WI38 cells assessed as reduction in cell viability incubated for 24 hrs by MTT assay. Type of test: cell-based. Summed up: as §1
The subject of test [6] is WI-38. The test is described as follows: Cytotoxicity in human WI38 cells assessed as reduction in cell viability incubated for 48 hrs by MTT assay. It counts as cell-based. Summed up: as §1
A short description of test [7]: Antioxidant activity assessed as DPPH radical scavenging activity at 1 to 1000 ug/ml incubated for 30 mins by spectrophotometry. It counts as functional. A general note: Loss of DPPH colour is used to gauge radical scavenging.
Test [8] is described as follows: Antioxidant activity at 1 to 1000 ug/ml incubated for 90 mins by FRAP assay. It counts as functional.
Test [9] is described as follows: Antioxidant activity assessed as hydroxyl radical scavenging activity at 1 to 1000 ug/ml incubated for 1 hr. Type of test: functional.
Test [10] relates to A549. The test is described as follows: Induction of GSH depletion in human A549 cells by fluorimetry. It counts as functional, cell-based.
Test [11] deals with A-375. The test can be described thus: Induction of GSH depletion in human A375 cells by fluorimetry. It counts as functional, cell-based.
Setting [12] is: Homo sapiens, A-375, 24 h, read-out: IC50.
Setting [13] is: Homo sapiens, A-375, 48 h, read-out: IC50.
The mark [14] stands for this setting: Homo sapiens, A549, 24 h, read-out: IC50.
The mark [15] stands for this setting: Homo sapiens, A549, 48 h, read-out: IC50.
Setting [16] is: Homo sapiens, WI-38, 48 h, read-out: IC50.

By IC50 is commonly meant the concentration that inhibits the measured activity by half. Regarding `COc1cc(C2Oc3cc(-c4cc(=O)c5c(O)cc(O)cc5o4)ccc3OC2c2cc(CN)on2)ccc1O` (configuration not stated), the IC50 was 7.5 µM in [1] (setting [12]); 4.6 µM in test [2] (setting [13]); 5.2 µM in test [3] (setting [14]); 2.2 µM in test [4] (setting [15]); “Non-Toxic” in [5] (wi-38); “Non-Toxic” in test [6] (wi-38).
For `COc1cc(C2Oc3cc(-c4cc(=O)c5c(O)cc(O)cc5o4)ccc3OC2c2cc(C(C)(C)O)on2)ccc1O` (configuration not stated), the IC50 in [1] (setting [12]) was 1.43 µM; in test [2] (setting [13]) it was 0.65 µM; in test [3] (setting [14]) it was 4.8 µM; in test [4] (setting [15]), 2.9 µM; in test [5] (wi-38), “Non-Toxic”; in test [6] (wi-38), “Non-Toxic”.
Take `COc1cc(C2Oc3cc(-c4cc(=O)c5c(O)cc(O)cc5o4)ccc3OC2c2cc(C(=O)NS(=O)(=O)c3ccc(Cl)cc3)on2)ccc1O` (configuration not stated): the IC50 in test [1] (setting [12]) is 6.2 µM; in [2] (setting [13]) it was 4.2 µM; in test [3] (setting [14]), 8.7 µM; in test [4] (setting [15]) it was 6.6 µM; in test [5] (wi-38), “Non-Toxic”; in test [6] (setting [16]), 54.6 µM.
As to `COc1cc(C2Oc3cc(-c4cc(=O)c5c(O)cc(O)cc5o4)ccc3OC2c2cc(-c3ccc(C)cc3)on2)ccc1O` (configuration not stated), the IC50 result in [1] (a-375) was “Not Active”; in test [2] (a-375), “Not Active”; in test [3] (a549), “Not Active”; in [4] (setting [15]), 77.4 µM; in test [5] (wi-38), “Non-Toxic”; in test [6] (wi-38), “Non-Toxic”.
Regarding `COc1cc(C2Oc3cc(-c4cc(=O)c5c(O)cc(O)cc5o4)ccc3OC2/C=C2/C(=O)ON(C)C2C)ccc1O` (configuration not stated), the concentration for half-maximal inhibition (IC50) was 3.1 µM in [1] (setting [12]); 2.4 µM in [2] (setting [13]); 4.5 µM in [3] (setting [14]); 3.8 µM in test [4] (setting [15]); “Non-Toxic” in [5] (wi-38); 68 µM in [6] (setting [16]).
`COc1cc(C2Oc3cc(-c4cc(=O)c5c(O)cc(O)cc5o4)ccc3OC2/C=C2/C(=O)ON(c3ccccc3)C2C)ccc1O` (configuration not stated): the IC50 entry in test [1] (a-375) is “Not Active”; in test [2] (a-375) it was “Not Active”; in [3] (setting [14]), 83 µM; in [4] (setting [15]) it was 71.5 µM; in test [5] (wi-38), “Non-Toxic”; in test [6] (wi-38), “Non-Toxic”.
On to `COc1cc(C2Oc3cc(-c4cc(=O)c5c(O)cc(O)cc5o4)ccc3OC2/C=C2/C(=O)ONC2CCl)ccc1O` (configuration not stated), for which the IC50 in test [1] (setting [12]) turned out to be 0.04 µM; in [2] (setting [13]), 0.035 µM; in test [3] (setting [14]), 0.095 µM; in test [4] (setting [15]), 0.07 µM; in test [5] (Homo sapiens, WI-38, 24 h, read-out: IC50), 5.5 µM; in [6] (setting [16]), 4.9 µM.
Take `COc1cc(C2Oc3cc(-c4cc(=O)c5c(O)cc(O)cc5o4)ccc3OC2/C=C2/C(=O)ONC2c2ccccc2)ccc1O` (configuration not stated): the IC50 in test [1] (setting [12]) is 18.5 µM; in [2] (setting [13]), 15.6 µM; in [3] (setting [14]) it was 13.5 µM; in test [4] (setting [15]) it was 10 µM; in test [5] (wi-38), “Non-Toxic”; in test [6] (wi-38), “Non-Toxic”.
For the molecule `COc1cc(C2Oc3cc(-c4cc(=O)c5c(O)cc(O)cc5o4)ccc3OC2c2cc(C(=O)NC3CCCCC3)on2)ccc1O` (configuration not stated), the IC50 was 66.8 µM in test [1] (setting [12]); 28.8 µM in test [2] (setting [13]); 80 µM in test [3] (setting [14]); 14.5 µM in test [4] (setting [15]); “Non-Toxic” in test [5] (wi-38); “Non-Toxic” in test [6] (wi-38).
On to `COc1cc(C2Oc3cc(-c4cc(=O)c5c(O)cc(O)cc5o4)ccc3OC2/C=C2/C(=O)ONC2c2ccc(F)cc2)ccc1O` (configuration not stated), for which the IC50 in test [1] (setting [12]) was 13.7 µM; in test [2] (setting [13]), 7.9 µM; in test [3] (setting [14]), 1.4 µM; in test [4] (setting [15]), 7.5 µM; in [5] (wi-38) it was “Non-Toxic”; in test [6] (wi-38), “Non-Toxic”.
As for `COc1cc(C2Oc3cc(-c4cc(=O)c5c(O)cc(O)cc5o4)ccc3OC2/C=C2/C(=O)ONC2C)ccc1O` (configuration not stated), the IC50 entry in test [1] (a-375) was “Not Active”; in [2] (a-375), “Not Active”; in [3] (a549) it was “Not Active”; in [4] (a549), “Not Active”; in test [5] (wi-38), “Non-Toxic”; in test [6] (wi-38), “Non-Toxic”.
`COc1cc(C2Oc3cc(-c4cc(=O)c5c(O)cc(O)cc5o4)ccc3OC2c2noc(C)c2CO)ccc1O` (configuration not stated): the IC50 was 68.7 µM in test [1] (setting [12]); 46.5 µM in [2] (setting [13]); 68 µM in test [3] (setting [14]); 51 µM in [4] (setting [15]); “Non-Toxic” in test [5] (wi-38); “Non-Toxic” in test [6] (wi-38).
Regarding `COc1cc(C2Oc3cc(-c4cc(=O)c5c(O)cc(O)cc5o4)ccc3OC2/C=C2/C(=O)ONC2C(F)(F)F)ccc1O` (configuration not stated), the IC50 in test [1] (setting [12]) was 2 µM; in test [2] (setting [13]), 0.83 µM; in test [3] (setting [14]) it was 2.1 µM; in [4] (setting [15]) it was 16.4 µM; in test [5] (wi-38), “Non-Toxic”; in [6] (setting [16]), 95 µM.
Take `COc1cc(C2Oc3cc(-c4cc(=O)c5c(O)cc(O)cc5o4)ccc3OC2/C=C2/C(=O)ONC2c2ccc(C)cc2)ccc1O` (configuration not stated): the IC50 in test [1] (setting [12]) was 9.2 µM; in test [2] (setting [13]) it was 6.7 µM; in test [3] (setting [14]), 12.7 µM; in test [4] (setting [15]) it was 9 µM; in [5] (wi-38) it was “Non-Toxic”; in test [6] (wi-38), “Non-Toxic”.
As for `COc1cc(C2Oc3cc(-c4cc(=O)c5c(O)cc(O)cc5o4)ccc3OC2c2cc(Cc3ccccc3)on2)ccc1O` (configuration not stated), the IC50 was 4.6 µM in [1] (setting [12]); 0.9 µM in test [2] (setting [13]); 7 µM in test [3] (setting [14]); 3.9 µM in test [4] (setting [15]); “Non-Toxic” in test [5] (wi-38); “Non-Toxic” in test [6] (wi-38).
On to `COc1cc(C2Oc3cc(-c4cc(=O)c5c(O)cc(O)cc5o4)ccc3OC2c2cc(C(=O)NS(=O)(=O)c3ccccc3)on2)ccc1O` (configuration not stated), for which the IC50 in test [1] (setting [12]) was 7.2 µM; in test [2] (setting [13]), 3.5 µM; in [3] (setting [14]), 51 µM; in test [4] (setting [15]), 6.3 µM; in test [5] (wi-38), “Non-Toxic”; in test [6] (wi-38), “Non-Toxic”.
Turning to `COc1cc(C2Oc3cc(-c4cc(=O)c5c(O)cc(O)cc5o4)ccc3OC2c2cc(CO)on2)ccc1O` (configuration not stated), the IC50 result in test [1] (a-375) is “Not Active”; in test [2] (setting [13]), 74.9 µM; in [3] (a549), “Not Active”; in [4] (a549) it was “Not Active”; in test [5] (wi-38), “Non-Toxic”; in test [6] (wi-38), “Non-Toxic”.
As for `CCCC1NOC(=O)/C1=C/C1Oc2ccc(-c3cc(=O)c4c(O)cc(O)cc4o3)cc2OC1c1ccc(O)c(OC)c1` (configuration not stated), the IC50 in test [1] (setting [12]) was 92.7 µM; in [2] (setting [13]), 60 µM; in test [3] (a549) it was “Not Active”; in [4] (a549) it was “Not Active”; in test [5] (wi-38), “Non-Toxic”; in [6] (wi-38), “Non-Toxic”.
With `COc1cc(C2Oc3cc(-c4cc(=O)c5c(O)cc(O)cc5o4)ccc3OC2c2cc(C(=O)Nc3ccc(C(F)(F)F)cc3)on2)ccc1O` (configuration not stated), the IC50 was 4 µM in test [1] (setting [12]); 0.95 µM in [2] (setting [13]); 3.6 µM in test [3] (setting [14]); 0.76 µM in test [4] (setting [15]); “Non-Toxic” in test [5] (wi-38); “Non-Toxic” in test [6] (wi-38).
In the case of `COc1cc(C2Oc3cc(-c4cc(=O)c5c(O)cc(O)cc5o4)ccc3OC2CO)ccc1O` (configuration not stated), the IC50 in test [1] (setting [12]) is 71.6 µM; in test [2] (setting [13]), 49.2 µM; in test [3] (setting [14]), 88.6 µM; in [4] (setting [15]), 68 µM; in test [5] (wi-38) it was “Non-Toxic”; in test [6] (wi-38), “Non-Toxic”. Also, the outcome in [7], in [8], in test [9], in test [10] and in [11] was inactive.
Regarding `COc1cc(C2Oc3cc(-c4cc(=O)c5c(O)cc(O)cc5o4)ccc3OC2C=O)ccc1O` (configuration not stated), the IC50 in test [1] (setting [12]) was 63 µM; in [2] (setting [13]) it was 43.8 µM; in [3] (setting [14]), 96 µM; in test [4] (setting [15]), 87.8 µM; in test [5] (wi-38), “Non-Toxic”; in [6] (wi-38), “Non-Toxic”.
Turning to `COc1cc(C2Oc3cc(-c4cc(=O)c5c(O)cc(O)cc5o4)ccc3OC2/C=C2/C(=O)ONC2c2ccc(Cl)cc2)ccc1O` (configuration not stated), the IC50 in test [1] (setting [12]) is 1.2 µM; in [2] (setting [13]), 0.94 µM; in test [3] (setting [14]) it was 2 µM; in test [4] (setting [15]) it was 1.2 µM; in test [5] (wi-38) it was “Non-Toxic”; in [6] (wi-38) it was “Non-Toxic”.
